According to ChEMBL document CHEMBL1156133, “Losartan-antioxidant hybrids: novel molecules for the prevention of hypertension-induced cardiovascular damage” (J Med Chem, 2009):
The source made the active and inactive calls. No cut-off for these calls is given here.

Key:
Rattus norvegicus [1] = assay: Antihypertensive activity in Wistar rat assessed as normalization of L-NAME-induced systolic blood pressure at 10 mg/kg/day, po for 4 weeks; type: functional, organism-based; conditions: Artery
In short: (§1)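 L-NAME (20 mg/kg/day, drinking water, 8 weeks) hypertensive two-month-old male Wistar rats; treatments in drinking water daily for the last 4 weeks. Systolic pressure by tail-cuff in conscious animals. At sacrifice heart weighed (corrected to body weight); aortic rings from descending thoracic aorta, formaldehyde-flushed, media thickness by planimetry. Mean ± SEM of 10 rats.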

[2] = Antioxidant activity assessed as inhibition of oxidation of chromogen (ABTS) measured per mmol/L of product by total antioxidant assay; type: functional
In short: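 Total antioxidant status kit: inhibition of ABTS oxidation by metmyoglobin and hydrogen peroxide, followed at 600 nm absorbance; antioxidant ability proportional to absorbance reduction, expressed as mM. Compounds tested at 1 mmol/L.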

Rattus norvegicus [3] = assay: Antihypertensive activity in Wistar rat assessed as normalization of L-NAME-induced heart weight at 20 mg/kg/day, po for 4 weeks in presence of L-NAME; type: functional, organism-based; conditions: 28 mg/kg, in the assay text read “28 mg/kg/day” for “20 mg/kg/day”; in short: as §1
Rattus norvegicus [4] = assay: Antihypertensive activity in L-NAME-induced Wistar rat assessed as decrease in blood ALT level at 20 mg/kg/day, po for last 4 weeks measured after 8 weeks; type: functional
In short: (§2)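 Two-month-old male Wistar rats given L-NAME in drinking water (20 mg/kg/day) for 8 weeks. From week 4, treatment is given daily in drinking water during 12.00–18.00 h, at the dose stated in the line. Ten rats per group. Sacrificed under halothane between 9.00 and 10.00 h. Serum is measured on an automatic analyzer. Mean ± SEM, nonparametric statistics.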

Rattus norvegicus [5] = assay: Antihypertensive activity in Wistar rat assessed as normalization of L-NAME-induced systolic blood pressure at 20 mg/kg/day, po for 4 weeks; type: functional, organism-based; conditions: Artery; in short: as §1
Rattus norvegicus [6] = assay: Antihypertensive activity in L-NAME-induced Wistar rat assessed as decrease in blood Na+ level at 20 mg/kg/day, po for last 4 weeks measured after 8 weeks; type: functional; in short: as §2
Rattus norvegicus [7] = assay: Antihypertensive activity in L-NAME-induced Wistar rat assessed as decrease in blood AST level at 20 mg/kg/day, po for last 4 weeks measured after 8 weeks; type: functional; in short: as §2
Rattus norvegicus [8] = assay: Antihypertensive activity in L-NAME-induced Wistar rat assessed as decrease in blood triglyceride level at 20 mg/kg/day, po for last 4 weeks measured after 8 weeks; type: functional; in short: as §2
Rattus norvegicus [9] = assay: Antihypertensive activity in L-NAME-induced Wistar rat assessed as decrease in blood creatinine level at 20 mg/kg/day, po for last 4 weeks measured after 8 weeks; type: functional; in short: as §2
Rattus norvegicus [10] = assay: Antihypertensive activity in Wistar rat assessed as normalization of L-NAME-induced aorta thickness at 10 mg/kg/day, po for 4 weeks; type: functional, organism-based; in short: as §1
Rattus norvegicus [11] = assay: Antihypertensive activity in L-NAME-induced Wistar rat assessed as decrease in blood glucose level at 20 mg/kg/day, po for last 4 weeks measured after 8 weeks; type: functional; in short: as §2
Rattus norvegicus [12] = assay: Antihypertensive activity in L-NAME-induced Wistar rat assessed as decrease in blood cholesterol level at 20 mg/kg/day, po for last 4 weeks measured after 8 weeks; type: functional; in short: as §2
Rattus norvegicus [13] = assay: Antihypertensive activity in L-NAME-induced Wistar rat assessed as decrease in blood […] level at 20 mg/kg/day, po for last 4 weeks measured after 8 weeks; type: functional; in short: as §2
Rattus norvegicus [14] = assay: Antihypertensive activity in L-NAME-induced Wistar rat assessed as decrease in blood urea level at 20 mg/kg/day, po for last 4 weeks measured after 8 weeks; type: functional; in short: as §2
VSMC = assay: Displacement of [125I]angiotensin II from angiotensin 2 receptor in Wistar rat VSMC cells by gamma-counter; type: cell-based; design: concentration or dose not given beside the values
In short: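 Rat aortic VSMC (collagenase-derived primary cultures, passages 3-5) resuspended in Tris-glucose-NaCl buffer pH 7.4 at 0.5 μg/μL protein; 125 μg protein incubated 45 min with 0.15 nM 125I-angiotensin II plus compound. Bound separated by centrifugation, pellet washed with cold 0.15 M NaCl, gamma counted; nonspecific binding with 10^-4 M angiotensin II.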

Rattus norvegicus [15] = assay: Antihypertensive activity in L-NAME-induced Wistar rat assessed as decrease in blood LDH level at 20 mg/kg/day, po for last 4 weeks measured after 8 weeks; type: functional; in short: as §2
Rattus norvegicus [16] = assay: Antihypertensive activity in L-NAME-induced Wistar rat assessed as decrease in blood calcium level at 20 mg/kg/day, po for last 4 weeks measured after 8 weeks; type: functional; in short: as §2
Rattus norvegicus [17] = assay: Antihypertensive activity in L-NAME-induced Wistar rat assessed as decrease in blood protein level at 20 mg/kg/day, po for last 4 weeks measured after 8 weeks; type: functional; in short: as §2
Rattus norvegicus [18] = assay: Antihypertensive activity in L-NAME-induced Wistar rat assessed as decrease in blood glucose level at 30 mg/kg/day, po for last 4 weeks measured after 8 weeks; type: functional; in short: as §2
Rattus norvegicus [19] = assay: Antihypertensive activity in L-NAME-induced Wistar rat assessed as decrease in blood urea level at 30 mg/kg/day, po for last 4 weeks measured after 8 weeks; type: functional; in short: as §2
Rattus norvegicus [20] = assay: Antihypertensive activity in L-NAME-induced Wistar rat assessed as decrease in blood LDH level at 30 mg/kg/day, po for last 4 weeks measured after 8 weeks; type: functional; in short: as §2
Rattus norvegicus [21] = assay: Antihypertensive activity in Wistar rat assessed as normalization of L-NAME-induced heart weight at 30 mg/kg/day, po for 4 weeks in presence of L-NAME; type: functional, organism-based; in short: as §1
Rattus norvegicus [22] = assay: Antihypertensive activity in L-NAME-induced Wistar rat assessed as decrease in blood cholesterol level at 30 mg/kg/day, po for last 4 weeks measured after 8 weeks; type: functional; in short: as §2
Rattus norvegicus [23] = assay: Antihypertensive activity in Wistar rat assessed as normalization of L-NAME-induced collagen 1 level in vessel walls at 30 mg/kg/day, po for 4 weeks in presence of losartan; type: functional, organism-based
In short: (§3)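 Male Wistar rats on L-NAME in drinking water (20 mg/kg/day) for 8 weeks, treatments in drinking water for the last 4 weeks. Thoracic aorta lysates run on SDS-PAGE and Western blotted for collagen type I, fibronectin or HNE-lysine, with β-tubulin as loading control; ECL detection, densitometry. Expressed as percent of basal; mean ± SEM of 10 experiments.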

Rattus norvegicus [24] = assay: Antihypertensive activity in L-NAME-induced Wistar rat assessed as decrease in blood ALT level at 30 mg/kg/day, po for last 4 weeks measured after 8 weeks; type: functional; in short: as §2
Rattus norvegicus [25] = assay: Antihypertensive activity in Wistar rat assessed as normalization of L-NAME-induced systolic blood pressure at 30 mg/kg/day, po for 4 weeks; type: functional, organism-based; conditions: Artery; in short: as §1
Rattus norvegicus [26] = assay: Antihypertensive activity in L-NAME-induced Wistar rat assessed as decrease in blood AST level at 30 mg/kg/day, po for last 4 weeks measured after 8 weeks; type: functional; in short: as §2
Rattus norvegicus [27] = assay: Antihypertensive activity in Wistar rat assessed as normalization of L-NAME-induced HNE-lysine accumulation in vessel walls at 30 mg/kg/day, po for 4 weeks in presence of losartan; type: functional, organism-based; in short: as §3
Rattus norvegicus [28] = assay: Antihypertensive activity in Wistar rat assessed as normalization of L-NAME-induced fibronectin content in vessel walls at 30 mg/kg/day, po for 4 weeks in presence of losartan; type: functional, organism-based; in short: as §3
Rattus norvegicus [29] = assay: Antihypertensive activity in L-NAME-induced Wistar rat assessed as decrease in blood protein level at 30 mg/kg/day, po for last 4 weeks measured after 8 weeks; type: functional; in short: as §2
Rattus norvegicus [30] = assay: Antihypertensive activity in L-NAME-induced Wistar rat assessed as decrease in blood Na+ level at 30 mg/kg/day, po for last 4 weeks measured after 8 weeks; type: functional; in short: as §2
Rattus norvegicus [31] = assay: Antihypertensive activity in L-NAME-induced Wistar rat assessed as decrease in blood calcium level at 30 mg/kg/day, po for last 4 weeks measured after 8 weeks; type: functional; in short: as §2
Rattus norvegicus [32] = assay: Antihypertensive activity in L-NAME-induced Wistar rat assessed as decrease in blood […] level at 30 mg/kg/day, po for last 4 weeks measured after 8 weeks; type: functional; in short: as §2
Rattus norvegicus [33] = assay: Antihypertensive activity in L-NAME-induced Wistar rat assessed as decrease in blood creatinine level at 30 mg/kg/day, po for last 4 weeks measured after 8 weeks; type: functional; in short: as §2
Rattus norvegicus [34] = assay: Antihypertensive activity in L-NAME-induced Wistar rat assessed as decrease in blood triglyceride level at 30 mg/kg/day, po for last 4 weeks measured after 8 weeks; type: functional; in short: as §2

For `CCCCc1nc(Cl)c(CO)n1Cc1ccc(-c2ccccc2-c2nnn[nH]2)cc1` [LOSARTAN], the Activity (Rattus norvegicus [1]) was “inactive”, the Activity [2] was 0.04 mmol/L and the Activity (Rattus norvegicus [3]) was “Active”. For the same compound, the Activity (Rattus norvegicus [4]) was 24 IU/L, the Activity (Rattus norvegicus [5]) was “Active” and the Activity (Rattus norvegicus [6]) was 151 mmol/L. For the same compound, the Activity (Rattus norvegicus [7]) was 91 IU/L, the Activity (Rattus norvegicus [8]) was 65 mg/dL and the Activity (Rattus norvegicus [9]) was 0.42 mg/dL. The Activity (Rattus norvegicus [10]) was “inactive”, the Activity (Rattus norvegicus [11]) was 149 mg/dL and the Activity (Rattus norvegicus [12]) was 48 mg/dL. It also gave an Activity (Rattus norvegicus [13]) of 4.7 mmol/L, an Activity (Rattus norvegicus [14]) of 24 mg/dL and an Activity (VSMC) of 53%. It also gave an Activity (Rattus norvegicus [15]) of 622 IU/L, an Activity (Rattus norvegicus [16]) of 8.3 mg/dL and an Activity (Rattus norvegicus [17]) of 5 g/dL.

For `CCCCc1ncc(COC(=O)CCc2ccc(O)c(O)c2)n1Cc1ccc(-c2ccccc2-c2nnn[nH]2)cc1`, the Activity (Rattus norvegicus [1]) was “inactive”, the Activity (Rattus norvegicus [18]) was 149 mg/dL and the Activity (Rattus norvegicus [19]) was 24 mg/dL. The Activity (Rattus norvegicus [20]) was 600 IU/L, the Activity [2] was 0.31 mmol/L and the Activity (Rattus norvegicus [21]) was “Active”. For the same compound, the Activity (Rattus norvegicus [22]) was 55 mg/dL, the Activity (Rattus norvegicus [23]) was “Active” and the Activity (Rattus norvegicus [24]) was 25 IU/L. The Activity (Rattus norvegicus [25]) was “Active”, the Activity (Rattus norvegicus [10]) was “inactive” and the Activity (Rattus norvegicus [26]) was 85 IU/L. For the same compound, the Activity (Rattus norvegicus [27]) was “Active”, the Activity (Rattus norvegicus [28]) was “Active” and the Activity (Rattus norvegicus [29]) was 4.5 g/dL. For the same compound, the Activity (VSMC) was 60%, the Activity (Rattus norvegicus [30]) was 151 mmol/L and the Activity (Rattus norvegicus [31]) was 8.6 mg/dL. The Activity (Rattus norvegicus [32]) was 4.4 mmol/L, the Activity (Rattus norvegicus [33]) was 0.43 mg/dL and the Activity (Rattus norvegicus [34]) was 60 mg/dL.

For `CCCCc1nc(Cl)c(COC(=O)C2(C)CCc3c(C)c(O)c(C)c(C)c3O2)n1Cc1ccc(-c2ccccc2-c2nnn[nH]2)cc1` (stereo not drawn), the Activity [2] was 0.25 mmol/L and the Activity (VSMC) was 68%.

With `CCCCc1ncc(COC(=O)c2cc(OC)c(O)c(OC)c2)n1Cc1ccc(-c2ccccc2-c2nnn[nH]2)cc1` the Activity [2] was 0.31 mmol/L and the Activity (VSMC) was 66%.
